Laboratory results as given in ChEMBL document CHEMBL1137333, “Synthesis, radiosynthesis, and biological evaluation of carbon-11 labeled 2beta-carbomethoxy-3beta-(3'-((Z)-2-haloethenyl)phenyl)nortropanes: candidate radioligands for in vivo imaging of the serotonin transporter with positron emission tomography” (J Med Chem, 2006).

What was measured:
[1] = test system: Cynomolgus monkey; experiment: Ratio of uptake in midbrain to cerebellum of anesthetized cynomolgus monkey after 105 mins; type: ADME, organism-based; conditions: in vivo, 1.75 h
Summary of the method: (§1)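 Baseline microPET (Concorde P4) in anesthetized cynomolgus monkey after injection of the [11C]-labelled tracer. Regional time-activity curves were taken, and each region's uptake was divided by cerebellum uptake (low-SERT reference) at 65, 85 and 105 min postinjection.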

[2] = test system: Cynomolgus monkey; experiment: Uptake in anesthetized cynomolgus monkey medulla after 22.5 mins; type: ADME, organism-based, Medulla of organ; conditions: in vivo, 0.375 h
Summary of the method: (§2)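 Baseline microPET scan (P4 scanner) of anesthetized cynomolgus monkeys after injection of the carbon-11 labelled nortropane tracer. Two baseline studies were run per tracer. Radioactivity was followed over time in regional brain time-activity curves.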

[3] = test system: Cynomolgus monkey; experiment: Uptake in anesthetized cynomolgus monkey putamen after 15.5 mins; type: ADME, organism-based; conditions: in vivo
Summary of the method: (§3)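 Baseline microPET (Concorde P4) scan in anesthetized cynomolgus monkeys after injection of the carbon-11 labeled tracer, with no chase drug. Regional brain time-activity curves were followed over the scan. Tracer radiochemical purity and specific activity were determined by analytical HPLC at the time of injection.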

[4] = test system: Cynomolgus monkey; experiment: Uptake in anesthetized cynomolgus monkey thalamus after 105.0 mins; type: ADME, organism-based; conditions: in vivo, 1.75 h; summary of the method: as §3
[5] = test system: Cynomolgus monkey; experiment: Uptake in anesthetized cynomolgus monkey frontal after 15.5 mins; type: ADME, organism-based, Frontal cortex; conditions: in vivo; summary of the method: as §2
[6] = test system: Cynomolgus monkey; experiment: Ratio of uptake in frontal to cerebellum of anesthetized cynomolgus monkey after 85 mins; type: ADME, organism-based; conditions: in vivo; summary of the method: as §1
[7] = test system: Cynomolgus monkey; experiment: Uptake in anesthetized cynomolgus monkey frontal after 9.5 mins; type: ADME, organism-based, Frontal cortex; conditions: in vivo; summary of the method: as §2
[8] = test system: Cynomolgus monkey; experiment: Uptake in anesthetized cynomolgus monkey caudate after 0.5 mins; type: ADME, organism-based, Caudate nucleus; conditions: in vivo
Summary of the method: (§4)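 Baseline microPET (Concorde P4) regional brain time-activity curves in anesthetized cynomolgus monkey following injection of the [11C]-labelled tracer, with radioactivity followed over the scan.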

[9] = test system: Cynomolgus monkey; experiment: Uptake in anesthetized cynomolgus monkey putamen after 45.0 mins; type: ADME, organism-based; conditions: in vivo, 0.75 h; summary of the method: as §3
[10] = test system: Cynomolgus monkey; experiment: Uptake in anesthetized cynomolgus monkey cerebellum after 18.5 mins; type: ADME, organism-based, Macaca mulatta; conditions: rhesus monkey, in vivo; summary of the method: as §4
[11] = test system: Cynomolgus monkey; experiment: Ratio of uptake in pons to cerebellum of anesthetized cynomolgus monkey after 85 mins; type: ADME, organism-based; conditions: in vivo; summary of the method: as §1
[12] = test system: Cynomolgus monkey; experiment: Uptake in anesthetized cynomolgus monkey pons after 27.5 mins; type: ADME, organism-based; conditions: in vivo; summary of the method: as §3
[13] = test system: Cynomolgus monkey; experiment: Uptake in anesthetized cynomolgus monkey medulla after 3.5 mins; type: ADME, organism-based, Medulla of organ; conditions: in vivo; summary of the method: as §2
[14] = test system: Cynomolgus monkey; experiment: Ratio of uptake in medulla to cerebellum of anesthetized cynomolgus monkey after 105 mins; type: ADME, organism-based; conditions: in vivo, 1.75 h; summary of the method: as §1
[15] = test system: Cynomolgus monkey; experiment: Uptake in anesthetized cynomolgus monkey medulla after 65.0 mins; type: ADME, organism-based, Medulla of organ; conditions: in vivo; summary of the method: as §2
[16] = test system: Cynomolgus monkey; experiment: Ratio of uptake in occipital to cerebellum of anesthetized cynomolgus monkey after 65 mins; type: ADME, organism-based; conditions: in vivo; summary of the method: as §1
[17] = test system: Cynomolgus monkey; experiment: Uptake in anesthetized cynomolgus monkey frontal after 4.5 mins; type: ADME, organism-based, Frontal cortex; conditions: in vivo, 0.075 h; summary of the method: as §2
[18] = test system: Cynomolgus monkey; experiment: Uptake in anesthetized cynomolgus monkey frontal after 35.0 mins; type: ADME, organism-based, Frontal cortex; conditions: in vivo; summary of the method: as §2
[19] = test system: Cynomolgus monkey; experiment: Ratio of uptake in pons to cerebellum of anesthetized cynomolgus monkey after 105 mins; type: ADME, organism-based; conditions: in vivo, 1.75 h; summary of the method: as §1
[20] = test system: Cynomolgus monkey; experiment: Uptake in anesthetized cynomolgus monkey medulla after 6.5 mins; type: ADME, organism-based, Medulla of organ; conditions: in vivo; summary of the method: as §2
[21] = test system: Cynomolgus monkey; experiment: Uptake in anesthetized cynomolgus monkey occipital after 85.0 mins; type: ADME, organism-based, Macaca mulatta, Occipital cortex; conditions: rhesus monkey, in vivo; summary of the method: as §2
[22] = test system: Cynomolgus monkey; experiment: Uptake in anesthetized cynomolgus monkey caudate after 45.0 mins; type: ADME, organism-based, Caudate nucleus; conditions: in vivo, 0.75 h; summary of the method: as §4
[23] = test system: Cynomolgus monkey; experiment: Uptake in anesthetized cynomolgus monkey putamen after 12.5 mins; type: ADME, organism-based; conditions: in vivo; summary of the method: as §3
[24] = test system: Cynomolgus monkey; experiment: Uptake in anesthetized cynomolgus monkey medulla after 1.5 mins; type: ADME, organism-based, Medulla of organ; conditions: in vivo, 0.025 h; summary of the method: as §2
[25] = test system: Cynomolgus monkey; experiment: Uptake in anesthetized cynomolgus monkey medulla after 9.5 mins; type: ADME, organism-based, Medulla of organ; conditions: in vivo; summary of the method: as §2
[26] = test system: Cynomolgus monkey; experiment: Uptake in anesthetized cynomolgus monkey caudate after 115.0 mins; type: ADME, organism-based, Caudate nucleus; conditions: in vivo; summary of the method: as §4
[27] = test system: Cynomolgus monkey; experiment: Uptake in anesthetized cynomolgus monkey occipital after 55.0 mins; type: ADME, organism-based, Occipital cortex; conditions: in vivo; summary of the method: as §2
[28] = test system: Cynomolgus monkey; experiment: Uptake in anesthetized cynomolgus monkey caudate after 35.0 mins; type: ADME, organism-based, Caudate nucleus; conditions: in vivo; summary of the method: as §4
[29] = test system: Cynomolgus monkey; experiment: Ratio of uptake in thalamus to cerebellum of anesthetized cynomolgus monkey after 85 mins; type: ADME, organism-based; conditions: in vivo; summary of the method: as §1
[30] = test system: Cynomolgus monkey; experiment: Uptake in anesthetized cynomolgus monkey occipital after 65.0 mins; type: ADME, organism-based, Macaca mulatta, Occipital cortex; conditions: rhesus monkey, in vivo; summary of the method: as §2
[31] = test system: Cynomolgus monkey; experiment: Uptake in anesthetized cynomolgus monkey pons after 95.0 mins; type: ADME, organism-based; conditions: in vivo; summary of the method: as §3
[32] = test system: Cynomolgus monkey; experiment: Ratio of uptake in putamen to cerebellum of anesthetized cynomolgus monkey after 105 mins; type: ADME, organism-based; conditions: in vivo, 1.75 h; summary of the method: as §1
[33] = test system: Cynomolgus monkey; experiment: Uptake in anesthetized cynomolgus monkey occipital after 2.5 mins; type: ADME, organism-based, Macaca mulatta, Occipital cortex; conditions: rhesus monkey, in vivo; summary of the method: as §2
[34] = test system: Cynomolgus monkey; experiment: Uptake in anesthetized cynomolgus monkey frontal after 27.5 mins; type: ADME, organism-based, Frontal cortex; conditions: in vivo; summary of the method: as §2

Work on `[11CH3]OC(=O)[C@@H]1C2CCC(C[C@@H]1c1cccc(/C=C/Br)c1)N2` (some centres undefined) yielded a Ratio [1] of 1.9, a Drug uptake [2] of 6.96 and a Drug uptake [3] of 6.07. The Drug uptake [4] was 6.47, the Drug uptake [5] was 3.21 and the Ratio [6] was 1.2. For the same compound, the Drug uptake [7] was 2.85, the Drug uptake [8] was 0.01 and the Drug uptake [9] was 7.28. The Drug uptake [10] was 6.13, the Ratio [11] was 1.6 and the Drug uptake [12] was 6.51. The Drug uptake [13] was 2.5, the Ratio [14] was 1.7 and the Drug uptake [15] was 7.11. The Ratio [16] was 0.8, the Drug uptake [17] was 1.57 and the Drug uptake [18] was 3.7. It also gave a Ratio [19] of 1.8, a Drug uptake [20] of 5.27 and a Drug uptake [21] of 5.21. It also gave a Drug uptake [22] of 6.63, a Drug uptake [23] of 5.62 and a Drug uptake [24] of 0.4. The Drug uptake [25] was 5.99, the Drug uptake [26] was 6.42 and the Drug uptake [27] was 5.3. For the same compound, the Drug uptake [28] was 6.21, the Ratio [29] was 1.5 and the Drug uptake [30] was 5.14. The Drug uptake [31] was 8.08, the Ratio [32] was 1.8 and the Drug uptake [33] was 0.65. The Drug uptake [34] was 3.61.
